Experimental data from publication PMC4609290 (Molecular cell, 2015).

Legend:
[1] = system: H3(15-34) peptides; assay: Peptide pull-down and ITC of AF10PZP mutants; type: binding; conditions: pull-down and ITC assays
Outline: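 Alanine substitutions were made at AF10PZP residues that contact H3T22, H3K23, H3A24, H3R26 and H3K27. GST-AF10PZP (pGEX-6P-1 construct) was used in pull-downs with biotinylated H3(15-34) peptides, and binding was also assessed by ITC.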

[2] = system: H3K79me2 at the PABPC1 gene, U2OS cells; assay: ChIP of H3K79me2 at PABPC1; type: cell-based; conditions: AF10 deleted, normalized to total H3, three experiments
Outline: (§1)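 Direct ChIP at the PABPC1 gene used two primer positions along the gene in the U2OS AF10 complementation lines. GFP enrichment was expressed as % GFP signal/input. H3K79me2 signal was normalized to total H3 signal. SEM came from three experiments.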

[3] = system: ML2 leukemia cells; assay: Proliferation of ML2 cells; type: cell-based; conditions: AF10-depleted ML2 cells; three independent experiments
Outline: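 Growth curves were run on ML2 leukemia cells (MLL-AF6 fusion) carrying control or AF10-targeting sgRNA, either without reconstitution or reconstituted with wild-type AF10 or AF10L107A. SEM came from three independent experiments.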

[4] = system: chromatin (HeLa cells); assay: In situ fractionation, fluorescence microscopy; type: cell-based; conditions: detergent treatment prior to fixation, 30–60 cells, three independent fields, two biological replica
[5] = system: chromatin (U2OS cells); type: cell-based
Outline: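 Lysates from U2OS cells expressing wild-type or mutant GFP-AF10 were biochemically separated into soluble and chromatin-enriched fractions, then Western blotted with the indicated antibodies. Whole cell extract controlled for total AF10 expression, and tubulin and H3 levels controlled for integrity of fractionation.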

[6] = system: PABPC1 gene, U2OS cells; assay: ChIP of GFP at PABPC1; type: cell-based; conditions: % GFP signal/input, three experiments
Outline: as §1

B1: GFP-AF10L107A: AF10 mutant that abolishes H3 binding, involved in both K23 and K27 side-chain recognition (protein)
chain: MVSSDRPVSLEDEVSHSMKEMIGGCCVCSDERGWAENPLVYCDGHGCSVAVHQACYGIVQVPTGPWFCRKCESQERAARVRCELCPHKDGALKRTDNGGWAHVVCAAYIPEVQFANVSTMEPIVLQSVPHDRYNKTCYICDEQGRESKAATGACMTCNKHGCRQAFHVTCAQFAGLLCEEEGNGADNVQYCGYCKYHFSKLKKSKRGS
modifications: left off: GST, end not stated, kept
effect of AF10PZP mutation on binding to H3 peptides [1]: abolishes H3 binding
reconstitution of H3K79me2 signal at PABPC1 [2]: but not upon induction of GFP-AF10L107A
reversal of decreased proliferation [3]: but not with mutant AF10L107A
chromatin-association by in situ fractionation [4]: Decreased chromatin-association
AF10 enrichment at chromatin ([5]; tetracycline-inducible GFP-AF10): reduced in comparison to wild-type AF10
AF10 detected in the soluble fraction ([5]; versus wild-type AF10): more mutant being detected in the soluble fraction
occupancy at the PABPC1 gene [6]: low relative to wild-type GFP-AF10
